Compounds with a hit are over-represented: about 1.3% of the library has one in this group of screens.
DAGLB inhibitor – blocks human DAGLB lipase activity. HEK293T DAGLB membrane lysate, EnzChek fluorogenic substrate. inhibition, % at 5.17 µM. 0.059% of 340,000 active; in the data active means inhibition above about 34%;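 further: 0% = enzyme with vehicle and 100% = wells lacking enzyme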
Target sequence (Q8NCG7 whole entry, looked up): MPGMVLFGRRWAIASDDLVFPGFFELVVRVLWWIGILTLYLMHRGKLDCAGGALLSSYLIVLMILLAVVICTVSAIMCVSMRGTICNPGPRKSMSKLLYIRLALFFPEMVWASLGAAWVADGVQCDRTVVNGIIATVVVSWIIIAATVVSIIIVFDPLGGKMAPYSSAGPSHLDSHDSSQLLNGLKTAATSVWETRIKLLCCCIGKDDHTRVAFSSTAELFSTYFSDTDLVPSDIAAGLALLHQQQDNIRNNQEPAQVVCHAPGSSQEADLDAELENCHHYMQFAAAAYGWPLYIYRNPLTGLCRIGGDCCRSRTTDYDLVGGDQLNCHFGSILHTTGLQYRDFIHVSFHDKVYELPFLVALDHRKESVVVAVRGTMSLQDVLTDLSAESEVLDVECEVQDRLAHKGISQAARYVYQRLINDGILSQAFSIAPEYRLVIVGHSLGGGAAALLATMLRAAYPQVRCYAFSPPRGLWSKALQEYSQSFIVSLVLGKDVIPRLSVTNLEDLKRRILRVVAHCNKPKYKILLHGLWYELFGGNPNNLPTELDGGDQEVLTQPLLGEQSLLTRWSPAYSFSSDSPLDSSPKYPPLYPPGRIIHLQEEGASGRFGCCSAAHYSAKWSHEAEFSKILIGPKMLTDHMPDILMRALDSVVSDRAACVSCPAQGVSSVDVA
ANO1 block – blocks the mouse calcium-activated chloride channel TMEM16A; normalized B-score (activity score, 25-100; higher = stronger inhibition) at 10 µM; Q8BHY3; 1.2% of 310,000 active; HEK293 TMEM16A/YFP iodide influx fluorescence, ionomycin; AID 588511;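 active means ratio plate-corrected score three or more library SD toward inhibition, starting fluorescence score within five deviations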;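 further: score derived from kinetic fluorescence span divided by baseline fluorescence per well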
MT1-MMP act inh – inhibitors of human MT1-MMP activation; P50281; HT1080 RFP-PRO-GFP cells, GFP/RFP ratio fluorescence, overnight; percent of plate control window, DMSO zero; GFP/RFP ratio change, % at 20 µM; 0.061% of 360,000 active;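 active means GFP/RFP ratio change of at least 30% with cell ATP level not reduced by more than half and red fluorescence within 50% of control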
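Test system: HT1080 cells expressing an RFP-PRO-GFP fluorescent reporter construct / Compound dosing: single-point 20 µM compound, 1% DMSO / Schedule: cells overnight before dosing, compound overnight, 37 °C, 5% CO2 / Evaluation: GFP/RFP fluorescence ratio / Control set: DMSO and RFP-L50D-GFP cell wells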
ANO1 activ – mouse TMEM16A channel activation, primary screen; B-score at 10 µM; HEK293 TMEM16A/YFP-H148Q/I152L, iodide quench fluorescence; hits give low values; 0.3% of 340,000 active; AID 623877; Q8BHY3;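 active means fluorescence-ratio B-score plate-corrected deviation score at least 3 library SD below zero, with starting fluorescence score within 5 deviations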;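 further: channel opened by trigger with iodide after compound preincubation; score built on the fluorescence ratio of max minus min over baseline; more negative score means more quench and so TMEM16A activation or potentiation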
TMEM16A reconf – re-confirmation of mouse TMEM16A chloride channel inhibitors; shares compounds with ANO1 block; HEK293 TMEM16A/YFP-H148Q, iodide quench fluorescence; ionomycin added to raise cell calcium; inhibition, % at 10 µM; 39% of 2,300 active;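 active means mean duplicate percent inhibition, scaled so buffer wells are 0 and the reference blocker 100, over three buffer SD above buffer mean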
HEK293 Ca mobil – counter-screen for TMEM16A inhibitors: effect on calcium mobilization | TMEM16A/YFP HEK293, Fluo4 calcium mobilization | AID 652231 | calcium response (% of ionomycin), % at 10 µM | shares compounds with ANO1 block | 2% of 2,300 active;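 active means duplicate-averaged calcium signal over 20% of the ionomycin maximum, relative to buffer baseline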;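 further: each well's signal is peak minus trough fluorescence divided by its pre-addition baseline; 0% = buffer wells and 100% = ionomycin wells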
Parental YFP cnt – acts in parental YFP-HEK293 cells lacking TMEM16A, counter-screen | shares compounds with ANO1 block | iodide YFP quench, ionomycin | YFP ratio F(max-min)/F0 at 10 µM | 2,300 tested, under 10 active | AID 652233;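 active means yellow fluorescent protein signal ratio exceeding the buffer control mean by over 5 SD of those controls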;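 further: ratio is mean of duplicate wells from kinetic YFP trace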
ClC-1 rat inh – blocks the rat ClC-1 voltage-dependent chloride channel; shares compounds with ANO1 block; CHO ClC-1-YFP, iodide influx fluorescence quench; iodide control reads 0, buffer control 100; ratio percent, % at 10 µM; 2,300 tested, under 10 active; AID 652236;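 active means duplicate-mean ratio percent above the mean of iodide-only control wells, which defines zero, plus 5 of their SD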;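 further: higher percent means stronger block of ClC-1 iodide influx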
Active calls of the source: *; i = inactive; . = no result shown.

SMILES	DAGLB inhibitor	ANO1 block	MT1-MMP act inh	ANO1 activ	TMEM16A reconf	HEK293 Ca mobil	Parental YFP cnt	ClC-1 rat inh
S=c1[nH]nc(-c2cc(-c3ccccc3)n[nH]2)n1/N=C/c1ccccc1	-0.4	i	6.8	i	.	.	.	.
FC(F)(F)c1ccccc1Cc1c(C2CCCCC2)nc2c3ccccc3ccn12	.	.	-3.0	.	.	.	.	.
CCc1nc(SCC(=O)NCCc2ccccc2)c2oc3ccccc3c2n1	-2.4	i	-4.2	i	.	.	.	.
O=C(O)c1ccc(CN2C[C@@H](CO)O[C@@H](n3cnc4c(NCc5ccco5)ncnc43)C2)cc1	.	.	-3.9	.	.	.	.	.
Cc1ccc2nc(-c3ccc(NS(=O)(=O)c4ccc(F)c(F)c4)cc3)sc2c1	1.0	i	5.1	i	.	.	.	.
O=[N+]([O-])c1ccc(-c2nc(-c3cccs3)c(-c3cccs3)[nH]2)cc1	20.0	i	-112.5	i	20.5%*	i	-1.02	3.0
CC(=O)c1cn(CC(=O)Nc2ccc(C)cc2C)c2ccccc12	-2.8	25*	2.4	i	19.5%*	i	-1	-9.0
Cc1ccc(C(=O)Nc2ccc(OCc3ccccc3)cc2)cc1[N+](=O)[O-]	-2.5	25*	0.6	i	i	i	-1.07	-4.5
O=CNc1c(Cl)cc2c(c1Cl)Cc1cc([N+](=O)[O-])ccc1-2	5.5	.	-6.3	i	.	.	.	.
CCCCN=c1scc(-c2ccc3c(c2)NC(=O)CO3)n1N=C1CCCC1	6.3	i	-22.4	i	.	.	.	.
COc1ccc(CN(C)C(=O)c2cccc(Oc3ccccc3)c2)c(OC)c1OC	-0.9	25*	0.3	i	32.0%*	i	-1.15	-13.0
O=C(CCCSc1nc2ccccc2[nH]1)N1CCN(c2ccc([N+](=O)[O-])cc2)CC1	-1.6	25*	-6.7	i	20.5%*	i	-0.982	-11.0
CCOc1ccc(Cl)cc1-c1cc(C(=O)NCc2cccc(C(F)(F)F)c2)[nH]n1	.	.	2.0	.	.	.	.	.
COc1ccc(CN2CCC(C(=O)Nc3ccc(Oc4ccccc4)nc3)CC2)cc1F	0.0	25*	-6.3	i	i	i	-1	-12.0
Cc1cccc(/N=C/c2sc3ccccc3c2O)n1	-0.1	i	6.1	i	i	i	-1.26	-7.5
S=C(NCC1CCCO1)Nc1ccc(Nc2ccccc2)cc1 (stereo not given)	3.0	100*	1.8	i	i	i	-0.841	-8.5
COc1ccc(Br)c(Cn2c(C)c(C(=O)NCc3cccc([N+](=O)[O-])c3)sc2=O)c1	.	.	5.8	.	.	.	.	.
CC1(C)C(C=C(Cl)Cl)C1C(=O)N/N=C/c1ccccc1F (stereo not given)	-3.8	25*	1.4	i	i	i	-1.09	-13.0
COC(=O)C1CCN(C2CN(Cc3ccc(C)cc3)S(=O)(=O)C2)CC1 (stereo not given)	.	.	2.7	.	.	.	.	.
CC(C)OC(=O)CSc1nc2ccccc2s1	-4.2	i	-0.1	i	.	.	.	.
COC(=O)[C@H](CC(C)C)NC(=O)NC1CCCCC1C (stereo not given in full)	-2.5	25*	7.3	i	i	i	-1.05	-10.0
Cc1ccc(CN(C)C(=O)CSc2nnc3n2CCCCC3)c(C)c1	-2.6	.	16.4	i	.	.	.	.
O=C(Cc1cccs1)N1CCN(C(=O)C2CCCO2)CC1 (stereo not given)	-1.6	i	0.5	i	.	.	.	.
COc1ccc(-c2nnc3ccc(SC(C(C)=O)C(C)=O)nn23)cc1OC	-5.3	i	7.5	i	.	.	.	.
CCc1cc(=S)n2c([nH]c3ccccc32)c1C#N	2.1	100*	-10.1	i	26.0%*	i	-0.883	-22.5
O=C(O)c1cccc2[nH]c(C(F)(F)F)nc12	2.5	i	2.9	i	.	.	.	.
